The nature of series [1]: Stability assessed as rate of NADH formation in presence of eicosanoid oxido-reductase. The class given is ADME. Put shortly:
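Compound at ~15 μM incubated with 50 ng recombinant eicosanoid oxido-reductase in 0.1 M Tris–HCl pH 9.0 with 1 mM NAD⁺, 37 °C, 25 min, while NADH formation was monitored. Initial velocity was taken by linear regression over the linear phase of conversion. Values are means ± SEM, n = 3.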

Another series concerns Mus musculus. The experiment in a line: Antiinflammatory activity against FVB mouse assessed as inhibition of zymosan-induced neutrophil infiltration at 15 ug/kg, iv relative to control. The class given is functional. In a few lines: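 Male FVB mice, 6–8 weeks old, given 15 μg kg⁻¹ by intravenous bolus into the tail vein in 100 μL sterile saline, then an intraperitoneal injection of zymosan A (1 mg/1 mL). Peritoneal lavage was collected at 2 h, and total leukocytes, PMNs and monocytes were counted. PMN inhibition is relative to zymosan A plus saline vehicle. Values are means ± SEM, n = 5–10.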

Results on eight compounds are retold here after ChEMBL document CHEMBL1142294, “Design and synthesis of benzo-lipoxin A4 analogs with enhanced stability and potent anti-inflammatory properties” (Bioorg Med Chem Lett, 2008).

Take `CCCCCC/C=C/c1ccccc1/C=C/[C@@H](O)[C@@H](O)CCCC(=O)OC`: the Stability in series [1] came to 0.04 µM/min. For the same compound, in the series with Mus musculus, the inhibition in vivo at 0.015 mg/kg was found to be 23.9%.

Consider `CCCCC[C@@H](O)/C=C/C=C/c1ccccc1/C=C/[C@@H](O)[C@@H](O)CCCC(=O)OC`, for which the Stability in series [1] stood at 0.14 µM/min. Further, in the series on Mus musculus, the inhibition in vivo at 0.015 mg/kg was found to be 17.3%. As to `COC(=O)CCC[C@H](O)[C@H](O)/C=C/C=C/C=C\C=C\[C@H](O)COc1ccc(F)cc1`, the inhibition in vivo at 0.015 mg/kg in the series with Mus musculus was 40.5%.

Take `CCCCC[C@H](O)/C=C/C=C\C=C\C=C\[C@@H](O)[C@@H](O)CCCC(=O)O` [LIPOXIN A4]: in series [1], the Stability is 2.42 µM/min.

Take `CCCCC[C@@H](O)/C=C/c1cccc(/C=C/[C@@H](O)[C@@H](O)CCCC(=O)OC)c1`: in series [1], the Stability came out at 0.45 µM/min. Moreover, the inhibition in vivo at 0.015 mg/kg in the series with Mus musculus is 32%.

On to `CCCCC[C@@H](O)/C=C/C=C\C=C\C=C\[C@@H](O)[C@@H](O)CCCC(=O)O`, for which, in series [1], the Stability is 0.21 µM/min. As for `CCCCC[C@@H](O)/C=C/c1ccccc1/C=C/[C@@H](O)[C@@H](O)CCCC(=O)OC`, in series [1], the Stability worked out at 0.19 µM/min. The inhibition in vivo at 0.015 mg/kg in the series on Mus musculus was 32.2%. As to `CCCCCC(O)c1ccccc1/C=C/[C@@H](O)[C@@H](O)CCCC(=O)OC` (mixture of isomers), the Stability in series [1] was found to be 0.09 µM/min. Further, the inhibition in vivo at 0.015 mg/kg with Mus musculus turned out to be 22.3%.
